Converted amounts (≈) assume the structure as drawn. The source made the active and inactive calls. The calls are words filed in the database; no cut-off is given here.

The test system of assay [1] is Bacillus subtilis. Briefly: Antibacterial activity against Bacillus subtilis ATCC 6051 by microdilution assay. The class given is functional. The procedure, abridged:
(§1)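 Turbidimetric broth microdilution. Log-phase cells were washed and resuspended in broth (LB at 37 °C for B. subtilis and S. aureus; oat bran broth at 28 °C for S. scabies) and seeded at 1 × 10⁵ CFU/mL. Twofold serial dilutions were made with DMSO ≤1% (v/v). A620 was read, then plates were incubated with vigorous shaking. MIC was the lowest concentration with no apparent growth versus vehicle-only medium without cells. Run in triplicate.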
(In general: In broth dilution the organism is exposed to a series of concentrations in liquid medium.)

For assay [2], the system named is Streptomyces scabiei. The assay can be described thus: Antibacterial activity against Streptomyces scabiei CGMCC4.7610246 by microdilution assay. The class given is functional. The gist of the method: as §1
The test system of assay [3] is Staphylococcus aureus. Briefly: Antibacterial activity against Staphylococcus aureus ATCC 25923 by microdilution assay. The class given is functional. The gist of the method:
as §1

Assay [4] deals with Staphylococcus aureus. The assay can be described thus: Antibacterial activity against methicillin-resistant Staphylococcus aureus by microdilution assay. The class given is functional. The procedure, abridged: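 Log-phase cells seeded at 1 × 10⁵ CFU/mL. Twofold serial dilutions made in broth with DMSO cosolvent, at most 1% v/v. Turbidity read at 620 nm before and after incubation with vigorous shaking. MIC is the lowest concentration with no apparent growth versus the medium-plus-vehicle control. Run in triplicate.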

Assay [5] concerns Escherichia coli. The assay can be described thus: Antibacterial activity against Escherichia coli at 100 uM measured after 5 to 6 hrs by microdilution assay. It is filed as functional, organism-based.
Assay [6] concerns Pseudomonas aeruginosa. The assay can be described thus: Antibacterial activity against Pseudomonas aeruginosa at 100 uM measured after 5 to 6 hrs by microdilution assay. It is filed as functional, organism-based.
Assay [7] concerns Pseudomonas aeruginosa. The assay can be described thus: Antibacterial activity against multi-drug resistant Pseudomonas aeruginosa at 100 uM measured after 5 to 6 hrs by microdilution assay. The class given is functional, organism-based. The gist of the method: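 Log-phase cells seeded at 1 × 10⁵ CFU/mL. Single-dose screen at 100 μM, with DMSO cosolvent at most 1% v/v. Growth measured turbidimetrically at 620 nm, before and after incubation with vigorous shaking.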

Regarding `CCOC(=O)[C@@]1(C)CC[C@]2(C)CC[C@]3(C)C(=CC(=O)[C@@H]4[C@@]5(C)[C@@H](O)[C@H](O)[C@H](O)C(C)(C)[C@@H]5CC[C@]43C)[C@@H]2C1`, the MIC (commonly the least concentration at which growth counts as inhibited) in assay [1] turned out to be 16.9 µg/mL (≈ 31.8 µM); in assay [2], 2.1 µg/mL (≈ 3.96 µM); in assay [3], 4.2 µg/mL (≈ 7.91 µM); in assay [4] it was 4 µg/mL (≈ 7.54 µM). In addition, the outcome in assay [5], in assay [6] and in assay [7] was inactive.
In the case of `CC1(C)[C@@H](O)[C@@H](O)[C@H](O)[C@]2(C)[C@H]3CC=C4[C@@H]5C[C@@](C)(C(=O)OCc6ccccc6)CC[C@]5(C)CC[C@@]4(C)[C@]3(C)CC[C@@H]12`, the MIC in assay [1] is more than 36.9 µg/mL; in assay [2] it was more than 36 µg/mL; in assay [3] it was more than 36.9 µg/mL; in assay [4], 8 µg/mL (≈ 13.8 µM). For the same compound, the result in assay [5], in assay [6] and in assay [7] was inactive.
Take `CC1(C)[C@@H](O)[C@@H](O)[C@H](O)[C@]2(C)[C@H]3CC=C4[C@@H]5C[C@@](C)(C(=O)OCc6ccc(Cl)cc6)CC[C@]5(C)CC[C@@]4(C)[C@]3(C)CC[C@@H]12`: the minimal inhibitory concentration (MIC) in assay [1], in assay [2], in assay [3] and in assay [4] was more than 50 µg/mL in each case. In addition, the result in assay [5], in assay [6] and in assay [7] was inactive.
Regarding `CC1(C)[C@@H](O)[C@@H](O)[C@H](O)[C@]2(C)[C@H]3C(=O)C=C4[C@@H]5C[C@@](C)(C(=O)OCc6ccc([N+](=O)[O-])cc6)CC[C@]5(C)CC[C@@]4(C)[C@]3(C)CC[C@@H]12`, the MIC in assay [1], in assay [2], in assay [3] and in assay [4] was more than 50 µg/mL each time. Also, the result in assay [5], in assay [6] and in assay [7] was inactive.
For `CC1(C)[C@@H](O)[C@@H](O)[C@H](O)[C@]2(C)[C@H]3C(=O)C=C4[C@@H]5C[C@@](C)(C(=O)O)CC[C@]5(C)CC[C@@]4(C)[C@]3(C)CC[C@@H]12`, the MIC in assay [1], in assay [2], in assay [3] and in assay [4] was more than 50 µg/mL throughout. Also, the outcome in assay [5], in assay [6] and in assay [7] was inactive.
For `CCCOC(=O)[C@@]1(C)CC[C@]2(C)CC[C@]3(C)C(=CC(=O)[C@@H]4[C@@]5(C)[C@@H](O)[C@H](O)[C@H](O)C(C)(C)[C@@H]5CC[C@]43C)[C@@H]2C1`, the MIC in assay [1] is more than 34.8 µg/mL; in assay [2], 4.3 µg/mL (≈ 7.89 µM); in assay [3], 4.3 µg/mL (≈ 7.89 µM); in assay [4], 2 µg/mL (≈ 3.67 µM). Besides, the outcome in assay [5], in assay [6] and in assay [7] was inactive.
As to `CC1(C)[C@@H](O)[C@@H](O)[C@H](O)[C@]2(C)[C@H]3C(=O)C=C4[C@@H]5C[C@@](C)(C(=O)OCc6ccccc6[N+](=O)[O-])CC[C@]5(C)CC[C@@]4(C)[C@]3(C)CC[C@@H]12`, the minimum inhibitory concentration (MIC) in assay [1], in assay [2], in assay [3] and in assay [4] was more than 50 µg/mL each time. Moreover, the outcome in assay [5], in assay [6] and in assay [7] was inactive.
Regarding `CC1(C)C(=O)CC[C@]2(C)[C@H]3C(=O)C=C4[C@@H]5C[C@@](C)(C(=O)OCc6ccccc6)CC[C@]5(C)CC[C@@]4(C)[C@]3(C)CC[C@@H]12`, the MIC in assay [1], in assay [2], in assay [3] and in assay [4] was more than 50 µg/mL each time. The outcome in assay [5], in assay [6] and in assay [7] was inactive.
On to `CC1(C)[C@H](O)[C@@H](O)[C@H](O)[C@]2(C)[C@H]3C(=O)C=C4[C@@H]5C[C@@](C)(C(=O)O)CC[C@]5(C)CC[C@@]4(C)[C@]3(C)CC[C@@H]12`, for which the MIC in assay [1], in assay [2], in assay [3] and in assay [4] was more than 50 µg/mL each time. Besides, the result in assay [5], in assay [6] and in assay [7] was inactive.
For the compound `CCCCOC(=O)[C@@]1(C)CC[C@]2(C)CC[C@]3(C)C(=CC[C@@H]4[C@@]5(C)[C@@H](O)[C@H](O)[C@H](O)C(C)(C)[C@@H]5CC[C@]43C)[C@@H]2C1`, the MIC was more than 34.8 µg/mL in assay [1], 4.3 µg/mL (≈ 7.89 µM) in assay [2], more than 34.8 µg/mL in assay [3] and more than 32 µg/mL in assay [4]. Further, the result in assay [5], in assay [6] and in assay [7] was inactive.
With `CCCCOC(=O)[C@@]1(C)CC[C@]2(C)CC[C@]3(C)C(=CC(=O)[C@@H]4[C@@]5(C)[C@@H](O)[C@H](O)[C@H](O)C(C)(C)[C@@H]5CC[C@]43C)[C@@H]2C1`, the MIC was more than 35.7 µg/mL in assay [1], 4.4 µg/mL (≈ 7.87 µM) in assay [2], more than 35.7 µg/mL in assay [3] and 4 µg/mL (≈ 7.16 µM) in assay [4]. Also, the outcome in assay [5], in assay [6] and in assay [7] was inactive.
Take `CCCOC(=O)[C@@]1(C)CC[C@]2(C)CC[C@]3(C)C(=CC[C@@H]4[C@@]5(C)[C@@H](O)[C@H](O)[C@H](O)C(C)(C)[C@@H]5CC[C@]43C)[C@@H]2C1`: the MIC in assay [1] is more than 33.9 µg/mL; in assay [2], more than 33.9 µg/mL; in assay [3], 8.4 µg/mL (≈ 15.8 µM); in assay [4], 8 µg/mL (≈ 15.1 µM). Besides, the result in assay [5], in assay [6] and in assay [7] was inactive.
Turning to `CCCCCCCCCCCCCCCOC(=O)[C@@]1(C)CC[C@]2(C)CC[C@]3(C)C(=CC[C@@H]4[C@@]5(C)[C@@H](O)[C@H](O)[C@H](O)C(C)(C)[C@@H]5CC[C@]43C)[C@@H]2C1`, the minimum inhibitory concentration (MIC) in assay [1], in assay [2], in assay [3] and in assay [4] was more than 50 µg/mL throughout. The result in assay [5], in assay [6] and in assay [7] was inactive.
For `CC1(C)[C@@H](O)[C@@H](O)[C@H](O)[C@]2(C)[C@H]3C(=O)C=C4[C@@H]5C[C@@](C)(C(=O)OCc6ccc(Cl)cc6)CC[C@]5(C)CC[C@@]4(C)[C@]3(C)CC[C@@H]12`, the MIC in assay [1], in assay [2], in assay [3] and in assay [4] was more than 50 µg/mL each time. The outcome in assay [5], in assay [6] and in assay [7] was inactive.
Take `CC1(C)[C@H](O)[C@@H](O)[C@H](O)[C@]2(C)[C@H]3C(=O)C=C4[C@@H]5C[C@@](C)(C(=O)OCc6ccccc6)CC[C@]5(C)CC[C@@]4(C)[C@]3(C)CC[C@@H]12`: the MIC in assay [1] is more than 37.8 µg/mL; in assay [2] it was more than 37.8 µg/mL; in assay [3] it was more than 37.8 µg/mL; in assay [4], 4 µg/mL (≈ 6.75 µM). Moreover, the outcome in assay [5], in assay [6] and in assay [7] was inactive.
With `CC1(C)C(=O)C=C[C@]2(C)[C@H]3C(=O)C=C4[C@@H]5C[C@@](C)(C(=O)OCc6ccccc6)CC[C@]5(C)CC[C@@]4(C)[C@]3(C)CC[C@@H]12`, the minimal inhibitory concentration (MIC) in assay [1], in assay [2], in assay [3] and in assay [4] was more than 50 µg/mL throughout. Further, the result in assay [5], in assay [6] and in assay [7] was inactive.
With `CC1(C)[C@@H](O)[C@@H](O)[C@H](O)[C@]2(C)[C@H]3CC=C4[C@@H]5C[C@@](C)(C(=O)OCc6ccc([N+](=O)[O-])cc6)CC[C@]5(C)CC[C@@]4(C)[C@]3(C)CC[C@@H]12`, the MIC in assay [1], in assay [2], in assay [3] and in assay [4] was more than 50 µg/mL each time. The result in assay [5], in assay [6] and in assay [7] was inactive.
On to `CC1(C)[C@@H](O)[C@@H](O)[C@H](O)[C@]2(C)[C@H]3C(=O)C=C4[C@@H]5C[C@@](C)(C(=O)OCc6ccccc6Cl)CC[C@]5(C)CC[C@@]4(C)[C@]3(C)CC[C@@H]12`, for which the MIC in assay [1], in assay [2], in assay [3] and in assay [4] was more than 50 µg/mL in each case. For the same compound, the result in assay [5], in assay [6] and in assay [7] was inactive.
On to `CCCCCOC(=O)[C@@]1(C)CC[C@]2(C)CC[C@]3(C)C(=CC[C@@H]4[C@@]5(C)[C@@H](O)[C@H](O)[C@H](O)C(C)(C)[C@@H]5CC[C@]43C)[C@@H]2C1`, for which the MIC in assay [1], in assay [2], in assay [3] and in assay [4] was more than 50 µg/mL each time. In addition, the result in assay [5], in assay [6] and in assay [7] was inactive.

For the origin of these results see ChEMBL document CHEMBL4477166, “18β-Glycyrrhetinic Acid Derivatives Possessing a Trihydroxylated A Ring Are Potent Gram-Positive Antibacterial Agents” (2016).
